The values below come from the RNAGym collection of RNA variant scans (doi:10.1126/science.aae0568).

Variants at the floor of the assay were thinned out. Bounds are passed on as bounds.

First the molecules themselves.
B1: tRNA (parent)
chain: GUUCCGUUGGCGUAAUGGUAACGCGUCUCCCUCCUAAGGAGAAGACUGCGGGUUCGAGUCCCGUACGGAACG

This data set covers variants of B1. As to the kind of experiment: yeast fitness relative to wild type (ratio to wild type); higher = fitter; tRNA-Arg(CCU), competitive growth, 37 C, YPD. In short, it runs like this: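 Start and end populations of a pooled competition were compared by 100-nucleotide paired-end sequencing of gene amplicons. The Saccharomyces cerevisiae strains carried tRNA-Arg(CCU) gene variants at the native genomic locus, synthesised with a 3% per-site mutation rate at 69 sites, and competed in YPD at 37°C for 24 hours in six parallel replicates. Darwinian fitness relative to wild type was based on the change in genotype frequencies. Genotypes required ≥ 100 starting reads, and estimates < 0.5 were set to 0.5.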
With C5U C11U A20U, the yeast fitness is 0.561.

For the variant C5U A21G A42U, the yeast fitness was 0.908.

With C5U A21G A42C, the yeast fitness was 0.761.

In the case of C5G C24A, the yeast fitness stood at 0.96.

Regarding C5G C24G, the yeast fitness amounted to 0.604.

With C5G U28A C55G, the yeast fitness is ≤ 0.5.

As to C5U C24G A43C A45U G52A, the yeast fitness is ≤ 0.5.

On to C5G U8C G41A, for which the yeast fitness is ≤ 0.5.

With C5G C11U C31U, the yeast fitness came out at 0.676.

As to C5G U7C G51C, the yeast fitness was 0.564.

With C5U C24U G44C, the yeast fitness is 0.528.

For the variant C5G C33A A65U, the yeast fitness is ≤ 0.5.

As to C5U C11A C24A U28G, the yeast fitness is 0.63.

Regarding C5G C11G A15U U54C C61G A70C, the yeast fitness was ≤ 0.5.

For C5G C29A A36G A42C G44A C49U C60U, the yeast fitness was ≤ 0.5.

As to C5G G48C C49U U54G A65G C66A, the yeast fitness is ≤ 0.5.

C5U C24U A36G: the yeast fitness came out at 0.791.

With C5G U16A U19G A20C C27U C29U C30U A70G, the yeast fitness was ≤ 0.5.

For C5G U26A A36C C61U, the yeast fitness is ≤ 0.5.

With C5G U28A A40C, the yeast fitness amounted to 0.581.

Turning to C5U A37G, the yeast fitness is 0.795.

C5U A57U: the yeast fitness worked out at 0.663.

On to C5G C34A G39C G52A G58A G63A, for which the yeast fitness was ≤ 0.5.

Turning to C5G C30A A36G, the yeast fitness amounted to 0.568.

Regarding C5U C22U A37C C55A A69U, the yeast fitness is ≤ 0.5.

For the variant C5U C24A U32C, the yeast fitness is 0.565.

Take C5U C22G C29G A69U: the yeast fitness is ≤ 0.5.

As to C5U A21G C29U C31A G51C, the yeast fitness is ≤ 0.5.

C5G U47C G51A A65C: the yeast fitness was 0.548.

For the variant C5G G9A A43G G48C, the yeast fitness was ≤ 0.5.

For the variant C5U A21G U28C A36G C55A, the yeast fitness is ≤ 0.5.

On to C5U A14C A42U, for which the yeast fitness is ≤ 0.5.

As for C5U A15U C29U C31U C34U C55U, the yeast fitness was ≤ 0.5.

C5G A43U C61G: the yeast fitness is ≤ 0.5.

Take C5U A45G: the yeast fitness worked out at 0.974.

For the variant C5U A45U, the yeast fitness worked out at 1.01.

C5G G48A A70U: the yeast fitness amounted to 0.803.

In the case of C5U C22A C31U G68C, the yeast fitness is ≤ 0.5.

Take C5U C22G C46A C60G: the yeast fitness is ≤ 0.5.

With C5G C46G A65G, the yeast fitness came to 0.594.

Take C5U A36U C60U: the yeast fitness turned out to be 0.81.

On to C5G A42C G51C A65G, for which the yeast fitness was ≤ 0.5.

As to C5U C11A A20C C22G C30U C31G, the yeast fitness is ≤ 0.5.

Take C5G G6C A21U: the yeast fitness worked out at 0.544.

As to C5G U16C C31U, the yeast fitness was determined as 0.627.

For the variant C5U C24U, the yeast fitness was 0.99.

For C5G C30G C31A G50A U54C U59A, the yeast fitness stood at 0.596.

On to C5U A20C G63A, for which the yeast fitness is 0.607.

In the case of C5U C11A G50C, the yeast fitness was 0.598.

Regarding C5G C46G, the yeast fitness amounted to 0.751.

Regarding C5U A15G A42U, the yeast fitness amounted to 0.703.

Consider C5G U13C A21C A57U A65U G68C, for which the yeast fitness was ≤ 0.5.

As to C5G U13G C27G C30A, the yeast fitness was ≤ 0.5.

Regarding C5U A42G A65C, the yeast fitness worked out at 0.596.

As to C5G U13C C22G G23U C29G A45C G68C A69G, the yeast fitness came out at 0.531.

As for C5G C11A A40C U59C, the yeast fitness is ≤ 0.5.

With C5U C22U C33U C49U C62G, the yeast fitness is ≤ 0.5.

On to C5U C11A, for which the yeast fitness stood at 0.586.

For the variant C5U A21U C30G G56A C66A, the yeast fitness is ≤ 0.5.

As for C5G C33A A42G A57G, the yeast fitness was ≤ 0.5.

As for C5G G18A G25A C61U A69G, the yeast fitness is 0.574.

As for C5G C60G C62G G67C A69U, the yeast fitness came out at 0.654.

Take C5G G6C: the yeast fitness was 0.718.

On to C5G C22U C27U A36G, for which the yeast fitness is ≤ 0.5.

For the variant C5U A40G A45U, the yeast fitness is 0.638.

Regarding C5G G51A A69U, the yeast fitness was 0.528.

For C5G G17C, the yeast fitness came to 0.651.

Regarding C5G G18A G25A A42G, the yeast fitness is ≤ 0.5.

C5G U64G: the yeast fitness turned out to be 0.86.

Regarding C5G U28G G38C, the yeast fitness is ≤ 0.5.

Turning to C5U A20C U32C A40U G50A G52A, the yeast fitness was ≤ 0.5.

On to C5G A21U C27U U28G C33G A36G, for which the yeast fitness is ≤ 0.5.

With C5U A14G A21U G56C G68C, the yeast fitness was ≤ 0.5.

Regarding C5G C24G A40U, the yeast fitness came out at 0.57.

For C5G C24U C27A G51C G56C, the yeast fitness is ≤ 0.5.

On to C5U A45C G56A, for which the yeast fitness turned out to be 0.801.

Regarding C5G G44C C49G, the yeast fitness was 0.521.

For C5G U13G C29U A40G G68A A70C, the yeast fitness was ≤ 0.5.

On to C5U A15C G23C, for which the yeast fitness is ≤ 0.5.

As to C5G C29U G39A G58C A69U, the yeast fitness was ≤ 0.5.

In the case of C5U A21U U32A A40U, the yeast fitness was 0.634.

As to C5U C22U C30G C55U, the yeast fitness was ≤ 0.5.

For C5G C66A, the yeast fitness worked out at 0.703.

On to C5G G12C U19A C31A, for which the yeast fitness is ≤ 0.5.

Turning to C5G C22A A37G, the yeast fitness was ≤ 0.5.

In the case of C5U A21C G44C, the yeast fitness came to 0.529.

On to C5G A36U G41A, for which the yeast fitness was ≤ 0.5.

For C5G C34A G50C, the yeast fitness is ≤ 0.5.

In the case of C5U A20U, the yeast fitness was 0.94.

Consider C5G U7C G10A C29G, for which the yeast fitness was ≤ 0.5.

For the variant C5U A15G U16C C66U, the yeast fitness was ≤ 0.5.

On to C5G C33A A36C C66U, for which the yeast fitness was ≤ 0.5.

For the variant C5G G6A C24U, the yeast fitness was found to be 0.577.

Turning to C5G G39C A69U, the yeast fitness worked out at 0.538.

As for C5G U32A G56A, the yeast fitness was determined as 0.634.

For C5G G25A G68U, the yeast fitness stood at 0.633.

For the variant C5U A21G A42U G58A C66U, the yeast fitness worked out at 0.706.

Consider C5G C34G A40G G48C G63A C66U, for which the yeast fitness was ≤ 0.5.

Consider C5U C22U C34A A42U G44C C61A, for which the yeast fitness was ≤ 0.5.

In the case of C5G G9A C61U, the yeast fitness is ≤ 0.5.

C5G G9C C33A U35C C46U C49U G52C C61U C66U: the yeast fitness is ≤ 0.5.

Regarding C5G C22U U26A A65U, the yeast fitness is ≤ 0.5.

Regarding C5G U59A, the yeast fitness worked out at 0.896.

As to C5G C34A, the yeast fitness was found to be 0.702.

In the case of C5G A42G C49G A70U, the yeast fitness is ≤ 0.5.

Regarding C5G G10C A69C, the yeast fitness stood at 0.556.

On to C5G A43U C66U A69U, for which the yeast fitness was ≤ 0.5.

In the case of C5U C11U G25C A45C C62A A70U, the yeast fitness was found to be 0.611.

For the variant C5G C27G C46G A65G, the yeast fitness was ≤ 0.5.

For C5G C11U A42U G68A, the yeast fitness is ≤ 0.5.

For the variant C5G A36U G41A A65U, the yeast fitness amounted to 0.549.

In the case of C5U C24U G41C A70C, the yeast fitness was ≤ 0.5.

In the case of C5G C11U G25C G52U, the yeast fitness worked out at 0.618.

Consider C5G G51A C62G, for which the yeast fitness is ≤ 0.5.

Turning to C5G U8A G41C G63A, the yeast fitness is ≤ 0.5.

As for C5U C27G C46U, the yeast fitness came to 0.753.

For C5G C27A A37C C55G, the yeast fitness was ≤ 0.5.

As for C5G A37U C55G C61G C66G, the yeast fitness amounted to 0.623.

Take C5U C22U C33U G67A: the yeast fitness was ≤ 0.5.

For the variant C5U A40G G56A A69C, the yeast fitness was determined as 0.575.

Turning to C5U C22G C31G U54G, the yeast fitness is ≤ 0.5.

Regarding C5G C55G A65C G67A, the yeast fitness is ≤ 0.5.

With C5G G17A A20C C49G G63A, the yeast fitness is ≤ 0.5.

Consider C5G G17A C22U U28C C46U G58A, for which the yeast fitness was ≤ 0.5.

Take C5G G58C A69C: the yeast fitness was 0.794.

As for C5U C22A U32A C60G, the yeast fitness is ≤ 0.5.

Take C5G U32C A45G C46A: the yeast fitness is 0.907.

For the variant C5G A43U U64C, the yeast fitness came to 0.703.

With C5G G17A A40C U59C, the yeast fitness is 0.723.

Consider C5G A36U C66U, for which the yeast fitness is ≤ 0.5.

For C5G A36U A42G A57C, the yeast fitness was ≤ 0.5.

For the variant C5U C11U A15U C31U C49U, the yeast fitness was ≤ 0.5.

With C5G C27U G41C C61U C66G, the yeast fitness was ≤ 0.5.

With C5U C27A C33G A45C G50C G58A, the yeast fitness is 0.514.

With C5G G17A U26C, the yeast fitness was ≤ 0.5.

As for C5U C22G C29A, the yeast fitness was 0.585.

As to C5G U47A G56U G58C, the yeast fitness was ≤ 0.5.

In the case of C5G C11A A14G G25C C29G A57U C66U, the yeast fitness is ≤ 0.5.

With C5U A21C A43C, the yeast fitness is ≤ 0.5.

C5G C31U: the yeast fitness was determined as 0.867.

Regarding C5G G17A A20C G52A A65U, the yeast fitness was ≤ 0.5.

As for C5U A14U C33G C46U A69C, the yeast fitness is ≤ 0.5.

Take C5G U7C C11U G25A: the yeast fitness was ≤ 0.5.

Take C5G A45C U54G: the yeast fitness was 0.622.

With C5G A57C, the yeast fitness turned out to be 0.716.

With C5U C24U A36G C46A U47C C55A G67A, the yeast fitness is ≤ 0.5.

Turning to C5U A20C C29A, the yeast fitness came to 0.666.

For the variant C5U A37G C62G G68C, the yeast fitness was ≤ 0.5.

On to C5G U7G G23C C31U C49U, for which the yeast fitness was ≤ 0.5.

Take C5G C27U A57U: the yeast fitness is ≤ 0.5.

Turning to C5G G51A G68C, the yeast fitness is ≤ 0.5.

Regarding C5U C11U A15G U53A A65G, the yeast fitness is ≤ 0.5.

For C5G G17A U26C A70C, the yeast fitness is ≤ 0.5.

On to C5G G12A A43G, for which the yeast fitness was found to be 0.536.

Take C5U A37C C46U U53C: the yeast fitness is ≤ 0.5.

Regarding C5G C66U G67A, the yeast fitness is 0.533.

As for C5G A36U U59G A65U, the yeast fitness was ≤ 0.5.

In the case of C5U C11U A14U, the yeast fitness was 0.57.

Consider C5U C27A C61U, for which the yeast fitness turned out to be 0.589.

Consider C5G C11G C27G G67U, for which the yeast fitness was ≤ 0.5.

Turning to C5G G25A C46A, the yeast fitness turned out to be 0.651.

For C5G C29U U54G C60G C62U, the yeast fitness was ≤ 0.5.

Consider C5U A21C G44C C46U, for which the yeast fitness was 0.532.

C5G G17C G23C A57C: the yeast fitness is ≤ 0.5.

Turning to C5G C46U G50A, the yeast fitness was determined as 0.731.

Turning to C5U A37U A42U G67A, the yeast fitness was ≤ 0.5.

With C5G U7A C11U A36C G38A G44C, the yeast fitness worked out at 0.589.
